High-throughput results deposited in PubChem by several laboratories.
The list is not random: actives were taken first. Their share in the collection is about 4%.
DAGLB inh = blocks human DAGLB lipase activity | hit rate 0.059% among 340,000 | inhibition, % at 5.17 µM | HEK293T DAGLB membrane lysate, EnzChek fluorogenic substrate | Q8NCG7; in the data active means inhibition above about 34%
TAAR1 ag = agonists of human TAAR1; CHO RD-HGA16 TAAR1, Fluo-8 calcium fluorescence; vehicle wells 0%, saturating PEA agonist 100%; activation, % at 3 µM; hit rate 0.99% among 360,000;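 active means activation above the mean activation of all test compounds in the run plus 3 SD, cut at about 38% in these data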
Target sequence (Q96RJ0 whole entry, looked up): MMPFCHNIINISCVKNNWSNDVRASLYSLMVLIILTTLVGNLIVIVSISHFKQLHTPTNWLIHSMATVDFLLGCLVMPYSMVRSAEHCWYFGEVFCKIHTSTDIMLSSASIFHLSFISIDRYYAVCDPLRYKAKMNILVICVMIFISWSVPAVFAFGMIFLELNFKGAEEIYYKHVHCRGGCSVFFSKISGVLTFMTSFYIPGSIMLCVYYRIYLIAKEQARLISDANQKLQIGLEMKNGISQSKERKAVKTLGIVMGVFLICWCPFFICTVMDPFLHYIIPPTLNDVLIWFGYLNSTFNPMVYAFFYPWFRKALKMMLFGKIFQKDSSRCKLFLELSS
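Repeats: no replicates (n 1) | Material: CHO-derived RD-HGA16 cells with stable Gα16 and human TAAR1 | Technique: Kinetic Fluo-8 calcium fluorescence | Schedule: 17-24 h seeding, 75 min 37 °C dye, 30 min RT | Evaluation: % activation from peak over basal fluorescence ratio, DMSO-to-PEA scaled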
MPTP inh = permeability transition pore inhibition; isolated mouse mitochondria, Ca2+ swelling absorbance, 30 min; inhibition, % at 10 µM; hit rate 1.4% among 360,000; AID 602449;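 active means inhibition of 50% or more, scaled per plate between neutral and stimulator controls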
GPR7 antag = blocks human GPR7 receptor signaling. hit rate 1.1% among 290,000. AID 1861. GPR7-expressing cells, fluorescence antagonist assay. inhibition, % at 4.4 µM. P48145; in the data active means inhibition above about 16%, passing the limit was not always enough;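 further: cells stimulated with the agonist NPW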
Target sequence (P48145 whole entry, looked up): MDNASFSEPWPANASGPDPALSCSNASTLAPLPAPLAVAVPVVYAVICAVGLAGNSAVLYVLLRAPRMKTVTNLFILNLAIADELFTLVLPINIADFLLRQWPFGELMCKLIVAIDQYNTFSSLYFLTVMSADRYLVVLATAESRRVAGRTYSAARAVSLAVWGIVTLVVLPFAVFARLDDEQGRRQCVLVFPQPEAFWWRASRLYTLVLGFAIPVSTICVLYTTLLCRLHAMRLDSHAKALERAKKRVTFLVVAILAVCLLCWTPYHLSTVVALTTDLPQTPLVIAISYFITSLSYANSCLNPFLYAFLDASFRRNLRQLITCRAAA
TAAR1 antagonist = human TAAR1 antagonism | Q96RJ0 | CHO RD-HGA16 TAAR1, Fluo-8 calcium fluorescence, antagonist | inhibition, % at 3 µM | hit rate 1.5% among 360,000 | AID 624466;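 active means inhibition above a per-plate cutoff, the mean inhibition of test compounds on that plate plus 3 SD, cut at about 49% in these data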
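System: CHO RD-HGA16 cells bearing hTAAR1. Reagent: EC80 β-phenethylamine stimulus. Schedule: seeding 17-24 h prior, 75-min 37 °C, 30-min RT dye loading. Signal: Fluo-8 intracellular calcium dye fluorescence, real-time kinetic reads. Read-out: % inhibition from peak post-agonist over basal fluorescence ratio. Benchmarks: vehicle wells and EC80 agonist wells. Replicates: n of 1.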
Numbers stand for hits; i = inactive; nt = no result shown.

SMILES | DAGLB inh | TAAR1 ag | MPTP inh | GPR7 antag | TAAR1 antagonist
COc1ccc(-c2cc(C(=O)NCc3cccnc3)no2)cc1 | i | i | i | 18.0 | i
CC(C)(C)OC(=O)CNC(=O)c1[nH]cnc1C(=O)Nc1ccc(CNC(=O)OC(C)(C)C)cc1 | i | i | i | nt | 59
CC1=CC(O)(c2ccccn2)P(=O)(c2ccccc2)C=C1C (centres undefined) | nt | i | nt | nt | i
CS(=O)(=O)Nc1cccc(NC(=O)C2Cc3c(-c4ccccc4)ccnc3O2)c1 (centres undefined) | nt | i | i | nt | i
CCc1nc2ccc(C(=O)N(CC)CCN(C)C)cn2c1N(C)C(=O)C1CCCCC1 | nt | i | i | nt | i
Cc1ccc(OCCOC(=O)c2cc(S(=O)(=O)N3CCCCC3)ccc2N2CCOCC2)cc1 | i | i | i | nt | 50.1
C=CCC[C@@H](Cc1ccc(F)cc1)C(=O)OC[C@@H](Cc1c[nH]c2ccccc12)NC(=O)[C@H](CC=C)CC(=O)N(CCO)Cc1ccccc1 | i | i | i | nt | 60
Cc1[nH]c2ccccc2c1/C=C/c1nc2ccccc2c(=O)n1CCO | i | i | i | i | 50.8
COc1ccccc1N1CCN(C(=O)c2ccc(COc3cccc4c3OC(C)(C)C4)cc2)CC1 | i | i | i | nt | 56.2
CC1CCCC(C)N1C(=O)c1ccccc1 (centres undefined) | nt | i | nt | nt | i
COc1cc(CNC[C@H]2O[C@@H](n3cc(C)c(=O)[nH]c3=O)C[C@@H]2O)ccc1OCc1cccc(Cl)c1 | i | i | i | nt | i
CCNC(=O)N1CCN(c2ccc(N3CCN(C(=O)NCC)[C@@H](C)C3)c(C)c2)[C@H](C)C1 | nt | i | nt | nt | i
Cn1cc(CNC(=O)c2cc(COc3ccc4c(c3)CCCC4)on2)cn1 | i | i | i | i | i
COc1ccc(Nc2c(-c3ccc(C)cc3)nc3cnccn23)cc1 | i | i | i | 16.6 | i
COC(=O)[C@]12C[C@H](CC(=O)NCCc3ccccc3OC)C(=O)N(Cc3ccc4c(c3)OCO4)C1=C[C@H](C(C)(C)C)O[C@@H]2C | nt | i | nt | nt | i
CC1CCC(CN2C(Nc3ccccc3)=NC[C@@H]2Cc2ccccc2)CC1 (some centres undefined) | i | 44.3 | i | nt | i
Cc1ccc2nc(SCC(=O)c3ccc(O)cc3O)[nH]c2c1 | i | 40.9 | i | i | i
COc1ccccc1CN1CCNC(=O)C1CC(=O)NC1Cc2ccccc2C1 (centres undefined) | i | 41.1 | i | i | i
S=C(NCCc1ccccc1)N1CCN(C23CC4CC(CC(C4)C2)C3)CC1 | i | 37.5 | i | i | i
CCc1nc2ccc(C(=O)NCc3ccccc3OC)cn2c1N(C)Cc1ccc(OC)cc1 | nt | i | i | nt | 50.5
O=C(Nc1cccc(S(=O)(=O)NC2=NCCC2)c1)c1cc(-c2ccccn2)nc2ccccc12 | i | i | i | i | 51.5
NC(Cc1ccccc1)c1csc(NC(=O)c2cccc(OC(F)(F)F)c2)n1 (centres undefined) | nt | 45 | i | nt | i
CCOc1ccc(/C=N/OCC(=O)NC(c2ccccc2)c2ccccc2)cc1 | i | i | i | i | 53.4
COC(=O)[C@H]1C[C@H](OC(=O)NC2CC2)[C@@]2(O)CN(S(=O)(=O)c3ccc(C)cc3)CC2[C@H]1C(=O)OC (some centres undefined) | i | i | i | nt | i
CCN1C(=O)/C(=C/c2ccc(N3CCCC3)cc2)NC1=S | i | 84.4 | i | i | 81.5
SMILES | DAGLB inh | TAAR1 ag | MPTP inh | GPR7 antag | TAAR1 antagonist
C#CCN1C(=O)[C@]2(OCCC=C[C@H]2C)c2ccccc21 | nt | i | nt | nt | i
Cc1ccc(S(=O)(=O)N2[C@@H](c3ccc(Cl)cc3)C(C(=O)O)=CC[C@H]2c2ccc(Cl)cc2)cc1 | i | i | i | nt | 54.6
CCCOc1ccc(F)cc1-c1cc(C(=O)Nc2ccc(C)c(NS(C)(=O)=O)c2)[nH]n1 | nt | i | i | nt | i
CC1CCN(C(=O)C2CCN(c3ncnc4c3nc3n4CCCCC3)CC2)CC1 | i | i | i | i | i
CC1OC(CC(=O)O)CC2=C1C(=O)c1c(O)cccc1C2=O (centres undefined) | i | 83.3 | i | nt | 63.2
CC(=O)Nc1ccc(NS(=O)(=O)c2ccc(-c3cnc(C4CC4)o3)cc2)cc1 | i | i | i | i | i
CC(C)C[C@H]1COc2cccc(N(C)CCO)c2S(=O)(=O)N1 | nt | i | i | nt | i
COCCNC(=O)C(c1cccs1)N(CCc1ccccc1)C(=O)Cn1nnc2ccccc21 (centres undefined) | i | 40.2 | i | i | i
Oc1ccc2sc(-c3ccccc3O)c(-c3ccc(OCCN4CCCCC4)cc3)c2c1 | nt | 38.7 | i | nt | 53.3
CC(=O)Nc1ccc(C(=O)OCC(=O)N(c2ccccc2)C2CCCCC2)cc1 | i | i | i | nt | 49.8
O=C(CS(=O)(=O)c1ccccc1)Nc1nc(-c2ccc(F)cc2)cs1 | i | i | i | i | i
C=CCSC1=C(C#N)C(c2ccccc2Cl)C(C(=O)c2cccs2)C(O)(C(F)(F)F)N1 (centres undefined) | i | i | i | i | 56.1
O=C1CCCC2=C1C(c1ccccc1)C1C(=O)c3ccccc3C1=N2 (centres undefined) | i | i | i | i | i
O=C(c1ccco1)N1CCN(C(c2ccccc2Cl)c2nnnn2Cc2cccs2)CC1 (centres undefined) | i | i | i | i | 59.0
Cc1cc(/C=N/NC(N)=S)c(O)c(/C=N/NC(N)=S)c1 | i | 49.7 | i | i | i
CSCCC(Nc1ncnc2ccc(Br)cc12)C(=O)O (centres undefined) | i | i | i | i | i
Cc1ccc(NC(=O)/C=C/c2ccc(S(=O)(=O)N3CCOCC3)cc2)cc1S(=O)(=O)N(C)C | i | i | i | nt | 66.5
C[C@H]1CN([C@@H](C)CO)C(=O)c2cccc(NC(=O)Nc3ccc(C(F)(F)F)cc3)c2O[C@@H]1CN(C)C(=O)Nc1ccc(F)cc1 | i | i | i | nt | 56.0
Cn1c(=O)c2c(nc(Br)n2Cc2ccccc2Cl)n(C)c1=O | i | i | i | 19 | i
COc1ccccc1/C=N/NC(=O)c1cccc(NC(=O)c2ccccc2Cl)c1 | i | i | i | i | 48.9
COc1ccc(Cl)cc1CNC[C@H]1O[C@@H](n2cnc3c(=O)[nH]c(N)nc32)[C@H](O)[C@@H]1O | nt | i | i | nt | i
CNc1nc(NCc2ccc(C)cc2C)c2sccc2n1 | nt | i | i | nt | i
Cc1ccc(/C=C2\SC(=S)N(C3CCS(=O)(=O)C3)C2=O)o1 (centres undefined) | i | i | i | i | i
Cc1noc(C)c1S(=O)(=O)N1CCCc2nc(-c3ccc(Br)cc3)ccc21 | nt | i | nt | nt | i
Cc1ccc(-c2nc(N3CCOCC3)sc2C(=O)N2CCCCC2)cc1 | i | i | i | 25 | i
